Among the data in ChEMBL document CHEMBL3871264, “Design of a novel thiophene inhibitor of 15-lipoxygenase-1 with both anti-inflammatory and neuroprotective properties” (Eur J Med Chem, 2016) are Km, inhibition and IC50 values, retold here.

To fix the notation:
T1: Polyunsaturated fatty acid lipoxygenase ALOX15 (Mus musculus) (UniProt P39654)
T1 sequence (whole entry): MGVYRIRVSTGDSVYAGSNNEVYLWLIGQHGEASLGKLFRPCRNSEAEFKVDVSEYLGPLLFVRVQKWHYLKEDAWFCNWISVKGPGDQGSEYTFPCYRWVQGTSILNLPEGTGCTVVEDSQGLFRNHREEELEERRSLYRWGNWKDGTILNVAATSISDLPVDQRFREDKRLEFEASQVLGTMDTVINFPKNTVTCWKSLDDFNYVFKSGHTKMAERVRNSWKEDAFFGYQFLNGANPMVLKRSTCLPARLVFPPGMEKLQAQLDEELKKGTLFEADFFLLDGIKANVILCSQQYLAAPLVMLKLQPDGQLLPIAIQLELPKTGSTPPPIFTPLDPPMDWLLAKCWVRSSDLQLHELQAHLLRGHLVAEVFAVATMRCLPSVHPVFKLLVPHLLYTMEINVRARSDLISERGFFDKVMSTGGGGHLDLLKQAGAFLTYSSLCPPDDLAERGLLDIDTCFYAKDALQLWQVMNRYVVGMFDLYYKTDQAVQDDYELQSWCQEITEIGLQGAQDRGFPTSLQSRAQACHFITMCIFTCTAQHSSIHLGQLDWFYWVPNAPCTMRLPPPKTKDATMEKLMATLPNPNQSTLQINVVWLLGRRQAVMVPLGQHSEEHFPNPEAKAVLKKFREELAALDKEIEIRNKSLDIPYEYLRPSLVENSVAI

T2: Polyunsaturated fatty acid lipoxygenase ALOX15 (Homo sapiens, UniProt P16050)
T2 sequence (P16050 whole entry): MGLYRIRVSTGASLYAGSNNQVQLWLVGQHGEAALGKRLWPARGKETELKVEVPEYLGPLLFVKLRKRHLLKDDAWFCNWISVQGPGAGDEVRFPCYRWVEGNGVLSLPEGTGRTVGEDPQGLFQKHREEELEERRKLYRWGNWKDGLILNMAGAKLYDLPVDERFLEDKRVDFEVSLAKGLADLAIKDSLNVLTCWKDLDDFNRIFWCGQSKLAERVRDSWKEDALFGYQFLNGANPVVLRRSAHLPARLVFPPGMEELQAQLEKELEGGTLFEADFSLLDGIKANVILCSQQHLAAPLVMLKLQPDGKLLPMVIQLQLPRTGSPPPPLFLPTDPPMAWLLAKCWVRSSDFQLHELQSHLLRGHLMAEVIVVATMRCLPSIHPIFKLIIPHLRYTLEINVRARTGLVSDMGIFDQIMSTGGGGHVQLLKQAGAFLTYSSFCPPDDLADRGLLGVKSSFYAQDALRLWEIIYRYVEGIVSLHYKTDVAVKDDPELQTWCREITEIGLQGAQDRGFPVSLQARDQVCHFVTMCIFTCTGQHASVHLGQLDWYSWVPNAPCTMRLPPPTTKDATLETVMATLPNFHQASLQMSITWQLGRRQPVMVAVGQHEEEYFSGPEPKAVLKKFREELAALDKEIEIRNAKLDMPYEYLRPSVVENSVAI

B1: Polyunsaturated fatty acid lipoxygenase ALOX15 (Homo sapiens), P16050 (protein)
chain: T2 sequence (P16050 whole entry)

Active and inactive are the calls of the source. The rule behind the calls is not given here.

Compound in the first series: CCCCNC(=O)c1cc(-c2ccccc2)sc1N
In words: Competitive inhibition of human 15-LOX-1 assessed as apparent Km at 15 uM by Lineweaver-Burk plot analysis (reference value: 9.1 +/- 3.4 microM).
Settings: not given
In short, it runs like this:
(§1)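 Purified enzyme activity was read as UV absorbance at 234 nm of the product formed from linoleic acid substrate, in 96-well format. Substrate-dependence runs were done with and without inhibitor. Apparent Km and Vmax were derived from Lineweaver-Burk plots.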
What is called Km is the substrate concentration at which the rate is half of its maximum. As for B1, the Km was found to be 38.2 µM.

A further series addresses T1, Polyunsaturated fatty acid lipoxygenase ALOX15 (Mus musculus). The experiment in a line: Inhibition of 15-LOX-1 in mouse HT22 cells assessed as inhibition of glutamate-induced lipid peroxidation at 1 uM incubated for 14 to 16 hrs by BODIPY 581/591 C11 staining based FACS analysis. Format: cell-based. The conditions noted are these: HT-22. In short, it runs like this:
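HT-22 cells were seeded at 5x10^4 per well and incubated overnight. They were then exposed to 4 mM glutamate in DMEM/10% FCS, with or without 10 µM test inhibitor or 1 µM PD146176, for 6-7 h or 14-16 h. Cells were stained with BODIPY 581/591 C11 at 2 µM final for 1 h at 37 °C. The red-to-green fluorescence shift was read by flow cytometry (488 nm excitation). At least 3 experiments were run, each in triplicate.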
Consider `c1ccc2c(c1)SCc1c-2[nH]c2ccccc12`, for which the inhibition result is “Active”.

Another series addresses T2, Polyunsaturated fatty acid lipoxygenase ALOX15. The experiment in a line: Inhibition of human 15-LOX-1 assessed as reduction in conversion of linoleic acid to 13(S)-HpODE incubated for 10 mins followed by linoleic acid addition by UV-absorbance analysis.
Settings: not given
As usually defined, the IC50 is the concentration at which inhibition is half-maximal. Turning to `CCCCn1c(=O)[nH]c2sc(-c3ccccc3)cc2c1=O`, the IC50 was in the range of 50 to 67.3 µM.

As to `CCCCNC(=O)c1cc(CC)sc1N`, the IC50 was in the range of 50 to 65.3 µM. With `CCCCN(CCCC)C(=O)c1cc(-c2ccccc2)sc1N`, the IC50 is 50 to 152 µM. As for `CCCCNC(=O)c1cc(Cc2ccccc2)sc1N`, the IC50 fell in the range of 50 to 115 µM. Regarding `Nc1sc(-c2ccccc2)cc1C(=O)NCCCCc1ccccc1`, the IC50 lay in the range of 50 to 81.7 µM.

As to `CCCCNC(=O)c1c(N)sc(-c2ccccc2)c1CCCC`, the IC50 was over 50 µM. Same read-out and setting: in the case of `CCCCCc1cc(C(=O)NCCCC)c(N)s1` it was 50 to 61.4 µM; in that of `CCCCNC(=O)c1c(N)sc(-c2ccccc2)c1C`, over 50 µM; in that of `CCCCNC(=O)c1cc(-c2ccc(Br)cc2)sc1N`, 50 to 71.1 µM. Still for that read-out and setting: for `CCCCNC(=O)c1cc(CCC)sc1N` the value was 50 to 65.4 µM. For the molecule `CCCCNC(=O)c1cc(-c2ccc(Cl)cc2)sc1N`, the IC50 lay in the range of 50 to 519 µM.

As to `CCCCNC(=O)c1c(N)sc(-c2ccc(Cl)cc2)c1CCCC`, the IC50 is over 50 µM. Take `CCCCNC(=O)c1cc(C)sc1N`: the IC50 is 50 to 354 µM.

Compound in another series: CCCCNC(=O)c1cc(-c2ccccc2)sc1N
In words: Competitive inhibition of human 15-LOX-1 assessed as apparent Km at 5 uM by Lineweaver-Burk plot analysis (reference value: 9.1 +/- 3.4 microM).
Settings: not given
An outline of the steps:
as §1
In the case of B1, the Km amounted to 14.2 µM.

The target of another series is T1, Polyunsaturated fatty acid lipoxygenase ALOX15 (Mus musculus). In words: Inhibition of 15-LOX-1 in mouse HT22 cells assessed as protection against glutamate-induced cell death by measuring increase in cell viability at 1 uM cotreated with glutamate measured for 16 to 20 hrs by MTT assay. To be noted: HT-22, in the assay text read “14 to 16 hrs” for “16 to 20 hrs”. The class given is cell-based. In short, it runs like this: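 HT-22 cells were seeded at 8x10^3 per well and incubated overnight. They were challenged with 4 mM glutamate in DMEM/10% FCS. Inhibitor was given either with glutamate (1-20 µM; PD146176 at 1 µM) or added at 5 or 10 µM 2, 4, 6 or 8 h after glutamate. After 14-16 h, MTT was added at 0.5 mg/mL for 1 h at 37 °C. Formazan was dissolved in DMSO and read at 570 nm minus 630 nm background, expressed relative to control. Three experiments were run with 6-8 replicates each.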
On the technique in general: Formazan colour is commonly taken as a measure of viable cells.
On to `c1ccc2c(c1)SCc1c-2[nH]c2ccccc12`, for which the inhibition entry is “Active”.

The next series shares this target. In words: Inhibition of 15-LOX-1 in mouse HT22 cells assessed as protection against glutamate-induced cell impedance at 1 uM cotreated with glutamate up to 16 hrs by real time cell viability assay. Format: cell-based. The conditions noted are these: HT-22. In short, it runs like this:
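HT-22 cells were seeded at 8x10^3 per well, incubated overnight, then given 4 mM glutamate. Inhibitor was either co-applied (1-20 µM; PD146176 at 1 µM) or added at 10 µM 2, 4, 6 or 8 h after glutamate. Impedance was recorded in real time for 16-20 h, with cell index normalized just before glutamate addition.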
For `c1ccc2c(c1)SCc1c-2[nH]c2ccccc12`, the inhibition result was “Active”.
